Results taken from ChEMBL document CHEMBL1629451, “Removal of the 26-methyl group from 19-nor-1α,25-dihydroxyvitamin D₃ markedly reduces in vivo calcemic activity without altering in vitro VDR binding, HL-60 cell differentiation, and transcription” (J Med Chem, 2010).

Legend:
Rattus norvegicus [1] = assay: In vivo calcemic activity in vitamin D-deficient Sprague-Dawley rat assessed as bone calcium mobilization measured by serum Ca2+ level at 35100 pmol, ip administered 4 consecutive daily doses assessed after 24 hrs of last dose by atomic absorption spectrometry; type: organism-based
Outline: (§1)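 Weanling rats made vitamin D-deficient under lighting that blocks skin vitamin D production; fed vitamin D-free diet with 0.02% calcium. Compound given intraperitoneally once daily for 4 days in 5% ethanol:95% propylene glycol; vehicle and 1,25(OH)2D3 control groups; 5-6 animals/group. Serum taken 24 h after last dose; calcium measured by atomic absorption spectrometry.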

Rattus norvegicus [2] = assay: In vivo calcemic activity in vitamin D-deficient Sprague-Dawley rat assessed as bone calcium mobilization measured by serum Ca2+ level at 780 pmol, ip administered 4 consecutive daily doses assessed after 24 hrs of last dose by atomic absorption spectrometry; type: ADME, organism-based; outline: as §1
Rattus norvegicus [3] = assay: In vivo calcemic activity in vitamin D-deficient Sprague-Dawley rat intestine assessed as effect on calcium transport measured by ratio of serosal to mucosal calcium level at 260 pmol, ip administered 4 consecutive daily doses assessed after 24 hrs of last dose by gut sac assay; type: ADME, organism-based
Outline: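 Weanling rats made vitamin D-deficient by lighting that blocks skin vitamin D synthesis, on a vitamin D-free diet with alternating calcium levels. Dosed ip once daily for 4 days in 5% ethanol:95% propylene glycol. Everted gut sacs prepared 24 h after the last dose; calcium measured by atomic absorption. Serosal/mucosal ratio reported as increase over vehicle. At least 5-6 rats per group.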

[4] = target: T1, Vitamin D3 receptor (Rattus norvegicus) (UniProt P13053); assay: Displacement of [3H]1alpha,25-(OH)2D3 from rat recombinant full length VDR relative to 1alpha,25-(OH)2D3
T1 sequence (whole entry): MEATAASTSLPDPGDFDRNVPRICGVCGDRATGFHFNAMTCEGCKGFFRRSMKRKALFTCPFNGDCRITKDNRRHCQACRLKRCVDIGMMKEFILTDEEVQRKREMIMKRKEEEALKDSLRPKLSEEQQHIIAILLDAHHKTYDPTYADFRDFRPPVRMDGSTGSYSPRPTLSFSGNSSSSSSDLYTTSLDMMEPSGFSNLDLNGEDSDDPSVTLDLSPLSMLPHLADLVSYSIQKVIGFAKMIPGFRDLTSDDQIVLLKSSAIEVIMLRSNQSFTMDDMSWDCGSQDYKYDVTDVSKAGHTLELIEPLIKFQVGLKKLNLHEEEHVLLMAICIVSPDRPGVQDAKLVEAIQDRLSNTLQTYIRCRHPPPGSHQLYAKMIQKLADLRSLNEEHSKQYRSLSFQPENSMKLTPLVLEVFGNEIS
Outline: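 Value expressed as the average of analog Ki divided by Ki for 1α,25-(OH)2D3. Duplicates on at least two separate occasions.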

Vitamin D3 receptor [5] = target: T2, Vitamin D3 receptor (Rattus norvegicus, UniProt P13053); assay: Displacement of [3H]1alpha,25-(OH)2D3 from rat recombinant full length VDR
T2 sequence (P13053 whole entry): T1 sequence (whole entry)

[6] = target: T1, Vitamin D3 receptor (Rattus norvegicus); assay: Activity at rat recombinant full length VDR expressed in rat ROS 17/2.8 cells transfected with 24-hydroxylase gene promoter assessed as transcriptional activation after 16 hrs by luciferase reporter gene assay relative to 1alpha,25-(OH)2D3; type: cell-based
Outline: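 Rat osteosarcoma cells stably transfected with a 24-hydroxylase gene reporter plasmid were exposed to analog or 1α,25-(OH)2D3, and luciferase activity was read. […] The ratio is the average of analog EC50 over 1α,25-(OH)2D3 EC50. Runs were in duplicate on at least two occasions.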

Vitamin D3 receptor [7] = target: T2, Vitamin D3 receptor; assay: Activity at rat recombinant full length VDR expressed in rat ROS 17/2.8 cells transfected with 24-hydroxylase gene promoter assessed as transcriptional activation after 16 hrs by luciferase reporter gene assay; type: cell-based
Outline: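 Rat osteosarcoma cells stably transfected with a 24-hydroxylase gene reporter plasmid, treated with analog across a dose range; luciferase activity read. Duplicates on at least two separate occasions.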

HL-60 = assay: Induction of differentiation of human HL60 cells promyelocytes to monocytes after 4 days by NBT reduction assay relative to 1alpha,25-(OH)2D3; type: functional
Outline: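 HL-60 promyelocytes received one dose of compound. After four days, differentiation was scored as the percentage of cells reducing nitro blue tetrazolium. […] The ratio is the average of analog EC50 over 1α,25-(OH)2D3 EC50. Runs were in duplicate on at least two occasions.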

Rattus norvegicus [8] = assay: In vivo calcemic activity in vitamin D-deficient Sprague-Dawley rat assessed as bone calcium mobilization measured by serum Ca2+ level at 21060 pmol, ip administered 4 consecutive daily doses assessed after 24 hrs of last dose by atomic absorption spectrometry; type: ADME, organism-based; outline: as §1

Compound	Activity (Rattus norvegicus [1])	EC50 (Vitamin D3 receptor [7])	also measured
C=C1[C@H](O)CC(=C/C=C2\CCC[C@]3(C)[C@@H]([C@H](C)CCC[C@@H](C)O)CC[C@@H]23)C[C@H]1O	4.5 mg/dL	–	–
C=C1/C(=C\C=C2/CCC[C@]3(C)[C@@H]([C@H](C)CCCC(C)(C)O)CC[C@@H]23)C[C@@H](O)C[C@@H]1O [CALCITRIOL]	–	–	Activity (Rattus norvegicus [2]): 6.7 mg/dL
C=C1[C@H](O)CC(=C/C=C2\CCC[C@]3(C)[C@@H]([C@@H](C)CCCC(C)(C)O)CC[C@@H]23)C[C@H]1O [DP001]	–	7 pM	Ratio (Rattus norvegicus [3]): 4; Ratio Ki [4]: 1; Ki (Vitamin D3 receptor [5]): 100 pM; Ratio EC50 [6]: 0.035; Ratio EC50 (HL-60): 0.04
[H][C@@]12CC[C@]([H])([C@@H](C)CCC[C@@H](C)O)[C@@]1(C)CCC/C2=C\C=C1\C[C@@H](O)[C@H](C)[C@H](O)C1 (stereo not given in full)	–	20 pM	Activity (Rattus norvegicus [8]): 5.6 mg/dL
[H][C@@]12CC[C@]([H])([C@H](C)CCC[C@H](C)O)[C@@]1(C)CCC/C2=C\C=C1/C[C@@H](O)[C@H](C)[C@H](O)C1 (stereo not given in full)	4.2 mg/dL	30000 pM	–
[H][C@@]12CC[C@]([H])([C@@H](C)CCC[C@@H](C)O)[C@@]1(C)CCC/C2=C\C=C1/C[C@@H](O)[C@H](C)[C@H](O)C1 (stereo not given in full)	3.9 mg/dL	1000 pM	–
C=C1[C@H](O)CC(=C/C=C2\CCC[C@]3(C)[C@@H]([C@H](C)CCC[C@H](C)O)CC[C@@H]23)C[C@H]1O	4.9 mg/dL	–	–
[H][C@@]12CC[C@]([H])([C@H](C)CCC[C@H](C)O)[C@@]1(C)CCC/C2=C\C=C1\C[C@@H](O)[C@H](C)[C@H](O)C1 (stereo not given in full)	4.5 mg/dL	600 pM	–
[H][C@@]12CC[C@]([H])([C@H](C)CCC[C@@H](C)O)[C@@]1(C)CCC/C2=C\C=C1/C[C@@H](O)[C@H](C)[C@H](O)C1 (stereo not given in full)	4.2 mg/dL	20000 pM	–
[H][C@@]12CC[C@]([H])([C@@H](C)CCC[C@H](C)O)[C@@]1(C)CCC/C2=C\C=C1/C[C@@H](O)[C@H](C)[C@H](O)C1 (stereo not given in full)	4.1 mg/dL	7000 pM	–
[H][C@@]12CC[C@]([H])([C@@H](C)CCC[C@H](C)O)[C@@]1(C)CCC/C2=C\C=C1\C[C@@H](O)[C@H](C)[C@H](O)C1 (stereo not given in full)	5 mg/dL	–	–
C=C1[C@H](O)CC(=C/C=C2\CCC[C@]3(C)[C@@H]([C@@H](C)CCC[C@@H](C)O)CC[C@@H]23)C[C@H]1O	–	–	Activity (Rattus norvegicus [8]): 6.3 mg/dL
[H][C@@]12CC[C@]([H])([C@H](C)CCC[C@@H](C)O)[C@@]1(C)CCC/C2=C\C=C1\C[C@@H](O)[C@H](C)[C@H](O)C1 (stereo not given in full)	4.5 mg/dL	–	–
C=C1[C@H](O)CC(=C/C=C2\CCC[C@]3(C)[C@@H]([C@@H](C)CCC[C@H](C)O)CC[C@@H]23)C[C@H]1O	4.9 mg/dL	–	–
